Source: ChEMBL document CHEMBL2150901, “Synthesis and biological activity of tricyclic cycloalkylimidazo-, pyrimido- and diazepinopurinediones” (Eur J Med Chem, 2011)
The source made the active and inactive calls. The calls are words filed in the database; no cut-off is given here.

Key:
Mus musculus [1] = test: Neurotoxicity in F1 albino mouse assessed as minimal motor impairment at 300 mg/kg, ip after 0.5 hrs by rotorod test; format: toxicity, organism-based; set-up: dose 300 mg/kg, route intraperitoneal; conditions: in vivo
How it was run: (§1)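 Male albino F-1 mice (18–25 g), groups of 1–5 (rotorod 2–8). Compound given ip as a suspension in 0.5% methylcellulose at 30, 100 and 300 mg/kg. Seizures by maximal electroshock or subcutaneous pentylenetetrazole; neurotoxicity by rotorod. Read at 0.5 and 4 h, with some at 0.25, 1 and 2 h. Value is the minimum active dose, with protected (or toxic)/tested animals.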

Adenosine receptor A1 = biological target: T1, Adenosine receptor A1 (Rattus norvegicus, UniProt P25099); test: Displacement of [3H]CCPA from adenosine A1 receptor in rat brain cortical membrane; format: cell membranes
T1 sequence (P25099 whole entry): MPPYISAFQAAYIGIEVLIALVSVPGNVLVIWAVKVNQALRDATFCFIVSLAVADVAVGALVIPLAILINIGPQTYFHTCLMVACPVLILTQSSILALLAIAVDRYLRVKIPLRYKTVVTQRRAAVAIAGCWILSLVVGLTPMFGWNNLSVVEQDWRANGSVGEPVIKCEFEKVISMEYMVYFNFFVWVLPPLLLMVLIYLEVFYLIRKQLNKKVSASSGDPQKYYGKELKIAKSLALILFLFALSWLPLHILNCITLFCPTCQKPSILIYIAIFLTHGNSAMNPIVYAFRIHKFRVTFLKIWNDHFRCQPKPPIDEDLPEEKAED

Adenosine receptor A2b = biological target: T2, Adenosine receptor A2b (Homo sapiens, UniProt P29275); test: Displacement of [3H]ZM241385 from human adenosine A2B receptor expressed in CHO cells; format: cell-based
T2 sequence (P29275 whole entry): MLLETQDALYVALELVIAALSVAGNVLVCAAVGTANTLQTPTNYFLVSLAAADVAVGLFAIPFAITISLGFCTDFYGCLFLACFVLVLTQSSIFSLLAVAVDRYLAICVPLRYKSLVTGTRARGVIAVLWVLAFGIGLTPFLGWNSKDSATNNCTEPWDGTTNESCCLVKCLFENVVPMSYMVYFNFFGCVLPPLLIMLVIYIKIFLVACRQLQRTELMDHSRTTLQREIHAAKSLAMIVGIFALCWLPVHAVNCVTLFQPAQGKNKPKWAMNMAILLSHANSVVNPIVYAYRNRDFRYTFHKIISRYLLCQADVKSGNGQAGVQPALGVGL

Mus musculus [2] = test: Anticonvulsant activity in F1 albino mouse assessed as protection against maximal electroshock-induced seizures at 300 mg/kg, ip after 0.5 hrs; format: functional, organism-based; set-up: dose 300 mg/kg; how it was run: as §1
Mus musculus [3] = test: Anticonvulsant activity in F1 albino mouse assessed as protection against maximal electroshock-induced seizures at 300 mg/kg, ip after 1 hr; format: functional, organism-based; set-up: dose 300 mg/kg; how it was run: as §1
Rattus norvegicus [4] = test: Anticonvulsant activity in Sprague-Dawley albino rat assessed as protection against maximal electroshock-induced seizures at 30 mg/kg, po after 0.5 hrs; format: functional, organism-based; set-up: dose 30 mg/kg
How it was run: (§2)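 Male Sprague-Dawley albino rats (100–150 g), groups of 4. Oral suspension in 0.5% methylcellulose/water. Protection assessed by maximal electroshock or subcutaneous pentylenetetrazole; motor impairment by rotorod. Time points 0.25–4 h. Value is protected (or toxic)/tested animals.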

Rattus norvegicus [5] = test: Anticonvulsant activity in Sprague-Dawley albino rat assessed as protection against maximal electroshock-induced seizures at 30 mg/kg, po after 1 hr; format: functional, organism-based; set-up: dose 30 mg/kg; how it was run: as §2
Rattus norvegicus [6] = test: Anticonvulsant activity in Sprague-Dawley albino rat assessed as protection against subcutaneous pentylenetetrazole-induced seizures at 50 mg/kg, po after 0.25 hrs; format: functional, organism-based; set-up: dose 50 mg/kg; how it was run: as §2
Rattus norvegicus [7] = test: Neurotoxicity in Sprague-Dawley albino rat assessed as minimal motor impairment at 30 mg/kg, po after 0.25 hrs by rotorod test; format: toxicity, organism-based; set-up: dose 30 mg/kg, route oral; conditions: in vivo; how it was run: as §2
Adenosine receptor A2a = Adenosine receptor A2a (Homo sapiens, UniProt P29274); test: Displacement of [3H]MSX-2 from human recombinant adenosine A2A receptor expressed in CHO cells; format: cell-based
Rattus norvegicus [8] = test: Anticonvulsant activity in Sprague-Dawley albino rat assessed as protection against subcutaneous pentylenetetrazole-induced seizures at 50 mg/kg, po after 1 hr; format: functional, organism-based; set-up: dose 50 mg/kg; how it was run: as §2

Adenosine receptor A2a, sequence (P29274 whole entry): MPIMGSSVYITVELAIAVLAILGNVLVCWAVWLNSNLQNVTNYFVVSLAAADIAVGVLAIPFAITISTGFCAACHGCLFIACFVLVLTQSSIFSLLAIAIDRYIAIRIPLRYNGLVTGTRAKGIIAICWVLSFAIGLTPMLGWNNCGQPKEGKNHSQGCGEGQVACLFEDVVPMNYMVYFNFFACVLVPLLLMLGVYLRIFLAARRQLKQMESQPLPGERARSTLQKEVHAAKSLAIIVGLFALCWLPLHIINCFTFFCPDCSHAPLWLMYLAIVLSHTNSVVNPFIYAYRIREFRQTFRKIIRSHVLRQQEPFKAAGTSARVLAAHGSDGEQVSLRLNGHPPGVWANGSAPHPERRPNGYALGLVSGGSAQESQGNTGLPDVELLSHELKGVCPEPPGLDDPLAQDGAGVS

For `Cn1c(=O)c2c(nc3n2CCCN3CC2CC2)n(C)c1=O`, the Activity (Mus musculus [1]) was “Toxic”, the Ki (Adenosine receptor A1) was 2390 nM and the Ki (Adenosine receptor A2b) was 12500 nM. For the same compound, the Activity (Mus musculus [2]) was “Active”, the Activity (Mus musculus [3]) was “inactive” and the Activity (Rattus norvegicus [4]) was “inactive”. The Activity (Rattus norvegicus [5]) was “inactive”, the Activity (Rattus norvegicus [6]) was “inactive” and the Activity (Rattus norvegicus [7]) was “Non-toxic”. The Ki (Adenosine receptor A2a) was 417 nM and the Activity (Rattus norvegicus [8]) was “inactive”.
